Screens: PubChem, The Scripps Research Institute Molecular Screening Center
Compounds with a hit are over-represented: about 3.3% of the library has one in this group of screens.
UHRF1 MBD2 ctr: human UHRF1 methylated DNA binding inhibitors | UHRF1 binding to methylated oligo, TR-FRET | inhibition, % at 4.4 µM | 370,000 compounds, 0.75% hits; in the data active = inhibition above about 21%;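 also: UHRF1 SRA domain binding a hemimethylated CpG hairpin DNA probe; 0% = median of test compound wells and 100% = reference inhibitor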
SIAE inh: human SIAE inhibition, primary screen; Q9HAT2; SIAE FP-Rh probe binding, fluorescence polarization; inhibition, % at 9.66 µM; 370,000 compounds, 0.69% hits; AID 1053197;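 active = inhibition above a cutoff: mean of compounds within the control limits plus 3 SD of those, cut at about 17% in these data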;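 also: 0% = plate median of compound wells and 100% = probe without SIAE protein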
LEDGF integ inh: blocks HIV-1 LEDGF/p75-dependent DNA integration | TR-FRET IN-LEDGF/p75 DNA integration, Eu/Cy5 | inhibition, % at 3.7 µM | 370,000 compounds, 0.64% hits | AID 743269;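 active = inhibition above the screen-wide mean plus 3 SD, cut at about 13% in these data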;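 also: signal is the Cy5 over europium emission ratio at 671 and 618 nm; 0% = plate median of compound wells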
MBD2 inh: blocks human MBD2 binding to methylated DNA. TR-FRET, MBD2 binding to methylated oligonucleotide. AID 686964. Q9UBB5. inhibition, % at 4.4 µM. 370,000 compounds, 0.31% hits; in the data active = inhibition above about 13%
PRMT1 inh: blocks human protein arginine methyltransferase 1; inhibition, % at 2.79 µM; Q99873; 370,000 compounds, 1.3% hits; recombinant PRMT1, activity-based probe fluorescence polarization; AID 652257;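 active = inhibition above about 21% made by adding two undisclosed values, limit read from the data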
TDP2 absorb: blocks human TDP2 phosphodiesterase activity; recombinant TDP2, T5PNP hydrolysis, p-nitrophenol absorbance 415 nm; O95551; 370,000 compounds, 0.34% hits; inhibition, % at 12.8 µM;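 active = inhibition above the mean of all tested compounds plus 3 SD, set per campaign, cut at about 25% in these data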;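 also: 0% = DMSO with enzyme and 100% = buffer with substrate but no TDP2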
Target sequence (O95551 whole entry, looked up): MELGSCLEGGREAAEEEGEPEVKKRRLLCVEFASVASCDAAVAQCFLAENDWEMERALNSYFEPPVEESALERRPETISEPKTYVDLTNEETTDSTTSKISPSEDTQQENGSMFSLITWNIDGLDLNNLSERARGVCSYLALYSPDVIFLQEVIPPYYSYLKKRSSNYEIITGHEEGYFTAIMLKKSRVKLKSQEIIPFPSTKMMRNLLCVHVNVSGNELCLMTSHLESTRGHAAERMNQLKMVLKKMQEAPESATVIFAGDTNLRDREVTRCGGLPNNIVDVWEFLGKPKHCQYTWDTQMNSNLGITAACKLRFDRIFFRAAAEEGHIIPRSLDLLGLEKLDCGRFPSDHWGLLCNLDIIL
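Assay system: recombinant human TDP2 / Reagent: T5PNP substrate at 5 mM, a TopII-DNA adduct mimic / Measured by: epi absorbance from released p-nitrophenol / Evaluation: % inhibition relative to enzyme-containing and enzyme-free wells / Control set: enzyme-free and DMSO wells / Replicates: each compound tested once, singlicate / Schedule: enzyme reaction with compound for 2 h at 37 °C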
SIAE inh conf: confirmation of human SIAE inhibitors | shares compounds with SIAE inh | SIAE FP-Rh activity-based probe, fluorescence polarization | inhibition, % at 9.66 µM | 2,300 compounds, 13% hits;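 active = mean inhibition of the replicates above the hit cutoff set in the primary screen, cut at about 17% in these data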;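 also: 0% = SIAE with DMSO and probe and 100% = probe without SIAE; inhibitors lower polarization as more probe stays unbound to SIAE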
An asterisk follows results filed as active; . = no result given; ! = not confirmed by another sample.

SMILES | UHRF1 MBD2 ctr | SIAE inh | LEDGF integ inh | MBD2 inh | PRMT1 inh | TDP2 absorb | SIAE inh conf
COc1cc(CNCCN2CCOCC2)ccc1OCc1cccc(Cl)c1 | 0 | 17* | 6 | -2 | -1 | 8 | -6
C=CCOC(=O)C1=C(C)NC(SCC(=O)NC(=O)OCC)=C(C#N)C1c1cccnc1 (stereo not drawn) | 0 | 18*! | 1 | -2 | 12 | -6 | 0
C=CCNC(=S)N/N=C(\C)c1cccc(OC)c1 | -3 | -5 | 2 | 2 | 0 | -3 | .
Cc1ccc2c(C)cc[n+](CCCS(=O)(=O)[O-])c2c1 | 5 | 5 | 3 | -3 | -2 | -7 | .
c1ccc(-c2ccc(OCCOCCn3cncn3)cc2)cc1 | 1 | -2 | 2 | 1 | 1 | 7 | .
Cc1ccc(S(=O)(=O)n2nc(OC(=O)C3CCCCC3)cc2N)cc1 | 1 | 36* | -1 | 6 | 5 | -7 | 38*
O=C(CC[C@H]1O[C@@H](n2cnc3c(NC(=O)c4ccccc4)ncnc32)[C@H](O)[C@@H]1O)NCCCN1CCOCC1 | -1 | 19* | -2 | -1 | -2 | -4 | 13
Cc1ccc2sc(NNC(=O)c3cc(=O)c4ccccc4o3)nc2c1C | 4 | 25* | 1 | 6 | 10 | 8 | 33*
C#CCNC(=O)C[C@@H]1C(=O)N2CCCC3=C2[C@@]1(C(=O)OCC)CCC3 | 4 | -5 | 0 | 7 | 6 | -1 | .
Cc1cccc(-c2c3c(=O)n(C)c(=O)n(C)c3cn2CC2CCCO2)c1 (stereo not drawn) | -3 | 19* | -10 | -3 | 2 | -3 | -3
CC1Cc2ccccc2N1C(=O)CSc1ccccn1 (stereo not drawn) | 5 | 1 | -6 | 4 | 1 | -1 | .
O=C1NC(=Nc2ccc3ccccc3c2)S/C1=C/c1ccco1 | 1 | 32* | 10 | 1 | 2 | -1 | -3
COCCCN1C(=O)[C@H](CC(=O)N2CCN(C(=O)c3ccco3)CC2)[C@]2(C(=O)OC)CCCCC=C12 | 5 | 1 | 0 | -1 | -3 | -6 | .
c1ccc(-c2ccc(CNc3nc(-c4ccccn4)nnc3-c3ccccc3)cc2)cc1 | -2 | -7 | -3 | 2 | -5 | -4 | .
CN(C)C(=O)c1cnc(Cc2c[nH]c3ccccc23)c(I)c1 | -1 | 18* | -11 | 0 | 2 | -2 | -5
Nc1ccc(C(=O)N/N=C/c2cn(Cc3ccccc3)c3ccccc23)cc1 | -3 | 14 | 6 | 2 | -1 | 9 | .
COC(=O)[C@]12C[C@H](CC(=O)N3CCC(c4ccccc4)CC3)C(=O)N(Cc3ccc(Cl)cc3Cl)C1=C[C@H](C1CCCC1)O[C@@H]2C | 1 | -1 | -2 | 1 | 4 | 10 | .
CCn1c(CSc2n[nH]c(N)n2)nc2cc(C(=O)O)ccc21 | -2 | 36* | -1 | -8 | 2 | 1 | 31*
Cn1nccc1-c1ccc(C(=O)Nc2cccc(NS(C)(=O)=O)c2)c2occc12 | 4 | -9 | -1 | 8 | 7 | -8 | .
Cc1c(/C=N/O)c2ccccn2c1C(=O)c1ccc(F)cc1 | -6 | 17* | -8 | -6 | -1 | -5 | 8
CN(C)CCNC(=O)c1ccccc1-c1ccccc1 | -2 | -3 | -3 | 0 | -3 | -2 | .
CN(Cc1ccccc1)C(=O)OCc1cn(Cc2ccc(Cl)cc2)nn1 | 3 | 3 | -2 | 4 | 5 | 2 | .
CN1C(=O)c2cc(NC(=O)Nc3ccccc3F)ccc2OC[C@H]2O[C@@H](CC(=O)NCc3ccc(-c4ccccc4)cc3)CC[C@@H]21 | 7 | -18 | 6 | 13 | -2 | 1 | .
Cn1c(SCC(=O)N2CCOCC2)nnc1-c1ccncc1 | -1 | -7 | 0 | 1 | 1 | -5 | .
COc1ccc(NC(=O)Nc2ccc3c(c2)C(=O)N([C@H](C)CO)C[C@H](C)[C@@H](CN(C)S(=O)(=O)c2ccc(OC)cc2)O3)cc1 | -5 | 22* | -4 | -4 | -1 | -8 | -4
CNC(=S)N/N=C/c1cn(Cc2ccc(F)cc2)c2ccccc12 | -3 | 19* | -2 | 1 | 1 | 6 | 9
